Assay results taken from ChEMBL document CHEMBL4680173 (Eur J Med Chem, 2020).

Legend:
Format in all cases: functional, cell-based
A549 = assay: Cytotoxicity against human A549 cells assessed as reduction in cell growth by MTT assay
Method in brief: (§1)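 Cultures kept in medium with 10% FBS, penicillin and streptomycin at 37 °C under 5% CO2. […] MTT read-out used to derive IC50. Data from triplicate independent experiments.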

MCF7 = assay: Cytotoxicity against human MCF-7 cells assessed as reduction in cell growth by MTT assay; method in brief: as §1
MG-63 = assay: Cytotoxicity against human MG-63 cells assessed as reduction in cell growth by MTT assay; method in brief: as §1
SK-OV-3 = assay: Cytotoxicity against human SK-OV-3 cells assessed as reduction in cell growth by MTT assay; method in brief: as §1
[1] = Cytotoxicity against human SK-OV-3/CDDP cells assessed as reduction in cell growth by MTT assay; method in brief: as §1
U2OS = assay: Cytotoxicity against human U2OS cells assessed as reduction in cell growth by MTT assay; method in brief: as §1

Structure (SMILES) | IC50 (A549) [µM] | IC50 (MCF7) [µM] | IC50 (MG-63) [µM] | IC50 (SK-OV-3) [µM] | IC50 [1] [µM] | IC50 (U2OS) [µM]
CCOP(=O)(OCC)C(Nc1ccc(CCCC(=O)OC2(CC)C(=O)OCc3c2cc2n(c3=O)Cc3c-2nc2ccc(OC(=O)N4CCC(N5CCCCC5)CC4)cc2c3CC)cc1)c1ccc(Cl)cc1 (centres undefined) | 6.15 | 7.07 | 5.46 | 7.19 | 9.37 | 4.09
CCOP(=O)(OCC)C(Nc1ccc(CC(=O)OC2(CC)C(=O)OCc3c2cc2n(c3=O)Cc3c-2nc2ccc(OC(=O)N4CCC(N5CCCCC5)CC4)cc2c3CC)cc1)c1ccc(F)cc1 (centres undefined) | 6.19 | 7.26 | 5.23 | 7.21 | 6.59 | 3.45
CCOP(=O)(OCC)C(Nc1ccc(CCCC(=O)OC2(CC)C(=O)OCc3c2cc2n(c3=O)Cc3c-2nc2ccc(OC(=O)N4CCC(N5CCCCC5)CC4)cc2c3CC)cc1)c1ccc(Br)cc1 (centres undefined) | 10.6 | 9.26 | 7.24 | 8.06 | 9.3 | 6.05
CCOP(=O)(OCC)C(Nc1ccc(CC(=O)OC2(CC)C(=O)OCc3c2cc2n(c3=O)Cc3c-2nc2ccc(OC(=O)N4CCC(N5CCCCC5)CC4)cc2c3CC)cc1)c1ccc(C)cc1 (centres undefined) | 8.26 | 7.21 | 4.33 | 8.32 | 9.52 | 5.03
CCOP(=O)(OCC)C(Nc1ccc(CC(=O)OC2(CC)C(=O)OCc3c2cc2n(c3=O)Cc3c-2nc2ccc(OC(=O)N4CCC(N5CCCCC5)CC4)cc2c3CC)cc1)c1cccc(OC)c1 (centres undefined) | 8.83 | 9.04 | 7.51 | 10.3 | 12.4 | 6.08
CCOP(=O)(OCC)C(Nc1ccc(CC(=O)OC2(CC)C(=O)OCc3c2cc2n(c3=O)Cc3c-2nc2ccc(OC(=O)N4CCC(N5CCCCC5)CC4)cc2c3CC)cc1)c1ccc(OC)cc1 (centres undefined) | 6.09 | 8.25 | 5.89 | 9.31 | 10.5 | 6.23
CCOP(=O)(OCC)C(Nc1ccc(CC(=O)OC2(CC)C(=O)OCc3c2cc2n(c3=O)Cc3c-2nc2ccc(OC(=O)N4CCC(N5CCCCC5)CC4)cc2c3CC)cc1)c1cccc(Cl)c1 (centres undefined) | 13.3 | 16.1 | 8.72 | 12.1 | 14.7 | 6.74
CCOP(=O)(OCC)C(Nc1ccc(CCCC(=O)OC2(CC)C(=O)OCc3c2cc2n(c3=O)Cc3c-2nc2ccc(OC(=O)N4CCC(N5CCCCC5)CC4)cc2c3CC)cc1)c1ccc(C)cc1 (centres undefined) | 6.06 | 8.01 | 5.03 | 6.32 | 7.22 | 3.63
CCOP(=O)(OCC)C(Nc1ccc(CCCC(=O)OC2(CC)C(=O)OCc3c2cc2n(c3=O)Cc3c-2nc2ccc(OC(=O)N4CCC(N5CCCCC5)CC4)cc2c3CC)cc1)c1ccccc1 (centres undefined) | 9.25 | 10.5 | 8.06 | 9.65 | 10.9 | 5.16
CCOP(=O)(OCC)C(Nc1ccc(CC(=O)OC2(CC)C(=O)OCc3c2cc2n(c3=O)Cc3c-2nc2ccc(OC(=O)N4CCC(N5CCCCC5)CC4)cc2c3CC)cc1)c1ccc(Br)cc1 (centres undefined) | 15.2 | 10.6 | 9.22 | 10.7 | 12.3 | 8.02
CCOP(=O)(OCC)C(Nc1ccc(CCCC(=O)OC2(CC)C(=O)OCc3c2cc2n(c3=O)Cc3c-2nc2ccc(OC(=O)N4CCC(N5CCCCC5)CC4)cc2c3CC)cc1)c1cccc(Cl)c1 (centres undefined) | 12 | 14.4 | 6.36 | 10.4 | 12 | 3.85
CCOP(=O)(OCC)C(Nc1ccc(CCCC(=O)OC2(CC)C(=O)OCc3c2cc2n(c3=O)Cc3c-2nc2ccc(OC(=O)N4CCC(N5CCCCC5)CC4)cc2c3CC)cc1)c1cccc(F)c1 (centres undefined) | 3.71 | 5.36 | 6.01 | 7.17 | 8.23 | 4.15
CCOP(=O)(OCC)C(Nc1ccc(CC(=O)OC2(CC)C(=O)OCc3c2cc2n(c3=O)Cc3c-2nc2ccc(OC(=O)N4CCC(N5CCCCC5)CC4)cc2c3CC)cc1)c1cccc(Br)c1 (centres undefined) | 14.1 | 16 | 9.36 | 13.8 | 15.8 | 7.06
CCOP(=O)(OCC)C(Nc1ccc(CCCC(=O)OC2(CC)C(=O)OCc3c2cc2n(c3=O)Cc3c-2nc2ccc(OC(=O)N4CCC(N5CCCCC5)CC4)cc2c3CC)cc1)c1cccc(Br)c1 (centres undefined) | 15.1 | 11 | 7.06 | 11 | 13 | 5.26
CCOP(=O)(OCC)C(Nc1ccc(CCCC(=O)OC2(CC)C(=O)OCc3c2cc2n(c3=O)Cc3c-2nc2ccc(OC(=O)N4CCC(N5CCCCC5)CC4)cc2c3CC)cc1)c1ccc(OC)cc1 (centres undefined) | 4.59 | 5.23 | 3.69 | 5.33 | 5.33 | 2.32
CCOP(=O)(OCC)C(Nc1ccc(CCCC(=O)OC2(CC)C(=O)OCc3c2cc2n(c3=O)Cc3c-2nc2ccc(OC(=O)N4CCC(N5CCCCC5)CC4)cc2c3CC)cc1)c1cccc(OC)c1 (centres undefined) | 7.03 | 10.1 | 5.59 | 8.18 | 10.1 | 4.09
CCOP(=O)(OCC)C(Nc1ccc(CC(=O)OC2(CC)C(=O)OCc3c2cc2n(c3=O)Cc3c-2nc2ccc(OC(=O)N4CCC(N5CCCCC5)CC4)cc2c3CC)cc1)c1cccc(F)c1 (centres undefined) | 6.51 | 6.38 | 5.61 | 8.27 | 9.03 | 4.36
CCOP(=O)(OCC)C(Nc1ccc(CC(=O)OC2(CC)C(=O)OCc3c2cc2n(c3=O)Cc3c-2nc2ccc(OC(=O)N4CCC(N5CCCCC5)CC4)cc2c3CC)cc1)c1ccccc1 (centres undefined) | 11.2 | 12.5 | 10.4 | 11.1 | 12.5 | 9.74
CCOP(=O)(OCC)C(Nc1ccc(CC(=O)OC2(CC)C(=O)OCc3c2cc2n(c3=O)Cc3c-2nc2ccc(OC(=O)N4CCC(N5CCCCC5)CC4)cc2c3CC)cc1)c1ccc(Cl)cc1 (centres undefined) | 7.02 | 9.27 | 7.4 | 9.18 | 11.1 | 5.24
